Experimental findings from ChEMBL document CHEMBL5030525, “Design, synthesis and antitumor activity evaluation of trifluoromethyl-substituted pyrimidine derivatives” (Bioorg Med Chem Lett, 2021) are described below.

Holding throughout (format): functional, cell-based
For one experiment, the system named is NCI-H1975. The experiment can be described thus: Antiproliferative activity against human NCI-H1975 cells assessed as inhibition of cell growth measured after 72 hrs by MTT assay. The note with it: NCI-H1975, 72 h. Put shortly:
(§1)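 Cells in log phase were seeded at 3000–5000 per well and cultured 24 h at 37 °C, then exposed to a range of compound concentrations in fresh medium for 72 h. MTT was added and incubated 4 h at 37 °C, formazan was dissolved in DMSO, and absorbance was read at 490 nm. IC50 was taken from survival rate, as mean ± SD of three independent experiments. Stocks were 10 mM in DMSO.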

A further experiment relates to PC-3. As to the kind of experiment: Antiproliferative activity against human PC-3 cells assessed as inhibition of cell growth measured after 72 hrs by MTT assay. The note with it: PC-3, 72 h. The method in brief: as §1
(In general: Formazan colour is commonly taken as a measure of viable cells.)

The next experiment has as its system MGC-803. As to the kind of experiment: Antiproliferative activity against human MGC-803 cells assessed as inhibition of cell growth measured after 72 hrs by MTT assay. The note with it: MGC-803, 72 h. Put shortly:
as §1

The next experiment relates to MCF7. As to the kind of experiment: Antiproliferative activity against human MCF7 cells assessed as inhibition of cell growth measured after 72 hrs by MTT assay. The note with it: MCF7, 72 h. Put shortly:
as §1

With `C=CC(=O)Nc1cccc(Nc2cc(C(F)(F)F)nc(SCC3CCCO3)n2)c1` (stereo not drawn), the half-maximal inhibitory concentration (IC50) (commonly the concentration at which inhibition is half-maximal) in the experiment on NCI-H1975 was 17.6 µM; in the experiment on PC-3 it was 12.9 µM; in the experiment on MGC-803, 37.2 µM; in the experiment with MCF7 it was 18.3 µM.
For `FC(F)(F)c1ccc(CSc2nc(N3CCOCC3)cc(C(F)(F)F)n2)cc1`, in that order: over 50 µM, 40.8 µM, over 50 µM and over 50 µM.
Consider `CC(C)(C)OC(=O)N1CCN(c2cc(C(F)(F)F)nc(SCc3ccc(C(F)(F)F)cc3)n2)CC1`, for which the half-maximal inhibitory concentration (IC50) was over 50 µM in the experiment with NCI-H1975, 40.6 µM with PC-3, 22.2 µM with MGC-803 and over 50 µM in the experiment on MCF7.
With `COc1cc(Nc2cc(C(F)(F)F)nc(SCc3ccc(C(F)(F)F)cc3)n2)cc(OC)c1OC`, the 50% inhibitory concentration (IC50) with NCI-H1975 is 9.92 µM; in the experiment with PC-3 it was 19.5 µM; in the experiment on MGC-803, 15.5 µM; in the experiment on MCF7, 10.9 µM.
As for `FC(F)(F)c1ccc(CSc2nc(Sc3ccccn3)cc(C(F)(F)F)n2)cc1`, the IC50 in the experiment on NCI-H1975 is 23.9 µM; in the experiment on PC-3, 25.2 µM; in the experiment on MGC-803, over 50 µM; in the experiment with MCF7, 43.2 µM.
For `FC(F)(F)c1ccc(CSc2nc(N3CCNCC3)cc(C(F)(F)F)n2)cc1` the same measures were 6.21 µM, 15.9 µM, 5.87 µM and 10.7 µM.
`C=CC(=O)Nc1cccc(Nc2cc(C(F)(F)F)nc(SCc3cccc(Cl)c3)n2)c1`: the concentration for half-maximal inhibition (IC50) with NCI-H1975 was determined as 14.8 µM; in the experiment on PC-3 it was 10.5 µM; in the experiment on MGC-803, 35.2 µM; in the experiment on MCF7, 10.1 µM.
For `C=CC(=O)Nc1cccc(Nc2cc(C(F)(F)F)nc(SCc3cccc(OC)c3)n2)c1`, the IC50 with NCI-H1975 worked out at 9.45 µM; in the experiment on PC-3, 11.5 µM; with MGC-803 it was 32.4 µM; in the experiment on MCF7, 8.91 µM.
As to `FC(F)(F)c1ccc(CSc2nc(N3CCN(c4ccccc4)CC3)cc(C(F)(F)F)n2)cc1`, the half-maximal inhibitory concentration (IC50) in the experiment on NCI-H1975 was over 50 µM; in the experiment with PC-3, 42.7 µM; in the experiment on MGC-803, 35.2 µM; in the experiment on MCF7 it was over 50 µM.
Take `COc1ccc(Nc2cc(C(F)(F)F)nc(SCc3ccc(C(F)(F)F)cc3)n2)cc1`: the concentration for half-maximal inhibition (IC50) in the experiment on NCI-H1975 was found to be 13.8 µM; with PC-3, 35.3 µM; with MGC-803, 8.7 µM; in the experiment on MCF7, 22.2 µM.
Take `Cc1csc(Sc2cc(C(F)(F)F)nc(SCc3ccc(C(F)(F)F)cc3)n2)n1`: the IC50 is 5.84 µM in the experiment with NCI-H1975, 12 µM with PC-3, 21.3 µM in the experiment on MGC-803 and 14.5 µM in the experiment with MCF7.
`C=CC(=O)Nc1cccc(Nc2cc(C(F)(F)F)nc(SCc3cccc(F)c3)n2)c1`: the concentration for half-maximal inhibition (IC50) is 13.7 µM in the experiment on NCI-H1975, 8.57 µM with PC-3, 7.14 µM in the experiment on MGC-803 and 23 µM in the experiment on MCF7.
For `C=CC(=O)Nc1cccc(Nc2cc(C(F)(F)F)nc(SCc3ccccc3OC)n2)c1`, in that order: 6.5 µM, 9.96 µM, 32.7 µM and 22 µM.
On to `C=CC(=O)Nc1cccc(Nc2cc(C(F)(F)F)nc(SCc3ccc(Cl)cc3)n2)c1`, for which the IC50 amounted to 11.7 µM in the experiment with NCI-H1975, 9.99 µM in the experiment on PC-3, 29.3 µM in the experiment with MGC-803 and 15.8 µM in the experiment with MCF7.
For `FC(F)(F)c1ccc(CSc2nc(SC3=NCCS3)cc(C(F)(F)F)n2)cc1` the same measures were 24.2 µM, 40.6 µM, 24.5 µM and 44.9 µM.
On to `FC(F)(F)c1ccc(CSc2nc(Sc3ncc(-c4ccncc4)s3)cc(C(F)(F)F)n2)cc1`, for which the IC50 in the experiment on NCI-H1975 stood at 16.7 µM; in the experiment with PC-3, 7.35 µM; in the experiment on MGC-803, 5.77 µM; in the experiment with MCF7, 10.1 µM.
On to `C=CC(=O)Nc1cccc(Nc2cc(C(F)(F)F)nc(SCc3cnc(Cl)s3)n2)c1`, for which the 50% inhibitory concentration (IC50) in the experiment with NCI-H1975 was found to be 10.9 µM; in the experiment on PC-3 it was 11.5 µM; in the experiment with MGC-803, 38.3 µM; in the experiment on MCF7, 10.7 µM.
`C=CC(=O)Nc1cccc(Nc2cc(C(F)(F)F)nc(SCc3ccccc3F)n2)c1`: the IC50 amounted to 15.4 µM with NCI-H1975, 8.67 µM in the experiment on PC-3, 13.4 µM in the experiment with MGC-803 and 31.1 µM in the experiment on MCF7.
With `C=CC(=O)Nc1cccc(Nc2cc(C(F)(F)F)nc(SCc3cccc(C(F)(F)F)c3)n2)c1`, the IC50 came to 5.07 µM with NCI-H1975, 5.92 µM with PC-3, 18.7 µM with MGC-803 and 12.4 µM in the experiment on MCF7.
On to `FC(F)(F)c1ccc(CSc2nc(N3CCN(c4ncccn4)CC3)cc(C(F)(F)F)n2)cc1`, for which the 50% inhibitory concentration (IC50) in the experiment with NCI-H1975 was 18.3 µM; in the experiment with PC-3, over 50 µM; with MGC-803 it was 35.2 µM; with MCF7 it was over 50 µM.
Regarding `C=CC(=O)Nc1cccc(Nc2cc(C(F)(F)F)nc(SCC3CCCCC3)n2)c1`, the 50% inhibitory concentration (IC50) came to 18 µM with NCI-H1975, 12.5 µM with PC-3, 34.1 µM in the experiment on MGC-803 and 11.2 µM in the experiment on MCF7.
As to `FC(F)(F)c1ccc(CSc2nc(Nc3ccc(Cl)cc3Cl)cc(C(F)(F)F)n2)cc1`, the IC50 is 33.5 µM in the experiment with NCI-H1975, 29.6 µM in the experiment on PC-3, 35.5 µM in the experiment with MGC-803 and over 50 µM in the experiment with MCF7.
For `C=CC(=O)Nc1cccc(Nc2cc(C(F)(F)F)nc(SCc3ccc(C)cc3)n2)c1`, in that order: 15 µM, 17.8 µM, 18.5 µM and 25.7 µM.
In the case of `C=CC(=O)Nc1cccc(Nc2cc(C(F)(F)F)nc(SCc3c(Cl)cccc3Cl)n2)c1`, the IC50 in the experiment on NCI-H1975 was 9.03 µM; in the experiment with PC-3 it was 14.6 µM; in the experiment with MGC-803, 34.7 µM; in the experiment with MCF7 it was 9.66 µM.
In the case of `C=CC(=O)Nc1cccc(Nc2cc(C(F)(F)F)nc(SCC3CC3)n2)c1`, the IC50 stood at 19.2 µM in the experiment with NCI-H1975, 12.6 µM in the experiment with PC-3, 38.7 µM in the experiment with MGC-803 and 14.2 µM with MCF7.
Consider `C=CC(=O)Nc1cccc(Nc2cc(C(F)(F)F)nc(SCc3cccc(Br)c3)n2)c1`, for which the IC50 in the experiment on NCI-H1975 amounted to 7.44 µM; in the experiment on PC-3 it was 7.44 µM; with MGC-803, 22.8 µM; in the experiment on MCF7, 14.3 µM.
In the case of `CCN1CCN(c2cc(C(F)(F)F)nc(SCc3ccc(C(F)(F)F)cc3)n2)CC1`, the half-inhibitory concentration (IC50) in the experiment on NCI-H1975 is 15 µM; with PC-3, 27.2 µM; in the experiment on MGC-803, 25.6 µM; in the experiment on MCF7, 22 µM.
Consider `C=CC(=O)Nc1cccc(Nc2cc(C(F)(F)F)nc(SCc3ccccc3Cl)n2)c1`, for which the IC50 in the experiment with NCI-H1975 stood at 13.1 µM; in the experiment with PC-3 it was 13.6 µM; in the experiment with MGC-803, 28.4 µM; in the experiment with MCF7 it was 11.8 µM.
Consider `CN1CCN(c2cc(C(F)(F)F)nc(SCc3ccc(C(F)(F)F)cc3)n2)CC1`, for which the IC50 came out at 23.9 µM in the experiment with NCI-H1975, 34.7 µM in the experiment on PC-3, 15.8 µM in the experiment with MGC-803 and 30.2 µM with MCF7.
As for `C=CC(=O)Nc1cccc(Nc2cc(C(F)(F)F)nc(SCc3ccccc3C(F)(F)F)n2)c1`, the IC50 with NCI-H1975 was found to be 6.55 µM; in the experiment on PC-3, 7.96 µM; in the experiment on MGC-803, 26.6 µM; with MCF7 it was 17.2 µM.
Take `COc1ccc(Nc2cc(C(F)(F)F)nc(SCc3ccc(C(F)(F)F)cc3)n2)cn1`: the half-inhibitory concentration (IC50) in the experiment with NCI-H1975 is 6.32 µM; with PC-3, 23.8 µM; in the experiment on MGC-803, 12.2 µM; with MCF7, 36.9 µM.
With `Cc1nnc(Sc2cc(C(F)(F)F)nc(SCc3ccc(C(F)(F)F)cc3)n2)s1`, the IC50 with NCI-H1975 was 3.06 µM; in the experiment with PC-3 it was over 50 µM; in the experiment with MGC-803, 11.4 µM; with MCF7 it was over 50 µM.
